Results on seven molecules are retold here after PMC4765894 (Journal of Medicinal Chemistry, 2015).

SMILES strings stand for the structures. Entries after “also recorded” stand apart in the source; their conditions may differ.

One assay deals with HIF-1. Description: Dual luciferase-reporter assay. It is filed as cell-based, human. The following applies: HEK-293T, 24 h; for IC50: Homo sapiens. The gist of the method: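 HEK-293T seeded at 5 × 10^3 cells/well, attached 24 h, then transiently co-transfected with a firefly reporter carrying five HRE copies from the human VEGF promoter and a Renilla plasmid (pRL-SV40). Cells were then exposed to serially diluted test compound under 1% O2 for 24 h. Dual-Glo firefly read, then Stop & Glo Renilla read (10 min each). Firefly normalized to Renilla; three independent experiments.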

The test system of a further assay is VEGF mRNA. Description: Real-time PCR of VEGF mRNA under hypoxia. As to conditions: 1 μM, hypoxic conditions, 24 h, normalized against β-actin. It is filed as cell-based, human. The gist of the method: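 Cells were given test compound at 1 μM under hypoxic conditions for 24 h, with normoxic and hypoxic controls. Total RNA was extracted with TRIzol and cDNA made with MMLV reverse transcriptase. SYBR Green real-time PCR used 10-fold diluted cDNA and gene-specific primers: 2 min 50 °C, 10 min 95 °C, then 40 cycles of 15 s 95 °C and 1 min 60 °C. Mean CT values were normalized to β-actin; triplicate runs, averaged.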

Assay [1] concerns HIF-1α. Briefly: Western blot of HIF-1α expression in HEK-293T cells under hypoxia. It is filed as cell-based, human. The following applies: 1 μM, hypoxia (1% O2), 24 h. The gist of the method: (§1)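 HEK-293T cells were held under hypoxia (1% O2) for 24 h with or without test compound at 1 μM, with a normoxic comparison. Total protein lysates were resolved by SDS-PAGE and transferred to nitrocellulose. Membranes were blocked 30 min at room temperature in 5% skim milk/TBS-0.1% Tween-20, then given primary antibody overnight at 4 °C and HRP secondary 1 h at room temperature. Detection was chemiluminescent, with β-actin as internal control.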

The next assay has as its system HIF-1β. Description: Western blot of HIF-1β expression in HEK-293T cells under hypoxia. Type of assay: cell-based, human. The following applies: 1 μM, 24 h. The gist of the method: as §1
In assay [2] the test system is cyclin-dependent kinase 6 (Cdk6). Description: Western blot of Cdk6. Type of assay: cell-based, human. The following applies: 1 μM, hypoxic conditions, 24 h. The procedure, abridged:
as §1

The next assay concerns VEGF secretion. As to conditions: cited from earlier work.
The test system of assay [3] is HIF-1α. As to conditions: 4T1 cells, hypoxic conditions, concentrations between 10 and 100 nM; cited from earlier work.

In the case of `COc1ccc(C(=O)COc2cc(C(=O)[C@@H](C)Oc3ccc([C@H]4O[C@H](c5ccc(O[C@H](C)C(=O)c6ccc(OC)c(OCC(=O)c7ccc(OC)c(OC)c7)c6)c(OC)c5)[C@H](C)[C@H]4C)cc3OC)ccc2OC)cc1OC` [MA02], the “HIF-1 inhibitory activity in luciferase assay (in words)” value in the assay on HIF-1 (hypoxia (1% O2)) was “almost inactive”. Moreover, in the assay with HIF-1, the IC50 was > 10000 µM.
On to `COc1ccc([C@@H](O)[C@@H](C)Oc2ccc([C@H]3O[C@H](c4ccc(OC)c(OC)c4)[C@H](C)[C@H]3C)cc2OC)cc1OC` [MA04, 4-O-methylsaucerneol], for which the “VEGF mRNA levels” value in the assay with VEGF mRNA was “significantly reduced”. In addition, the “expression level of HIF-1α” value in the assay with HIF-1α [1] is on record as “significantly down-regulated; also recorded: inhibit the expression”. Besides, the “regulation of HIF-1β” value with HIF-1β was “did not regulate”. The “protein level of Cdk6” value in assay [2] is “decreased”.
Turning to `COc1ccc(C(=O)COc2ccc([C@H]3O[C@H](c4ccc(OCC(=O)c5ccc(OC)c(OC)c5)c(OC)c4)[C@H](C)[C@H]3C)cc2OC)cc1OC` [MA07], the “expression level of HIF-1α” value in the assay on HIF-1α [1] is given as “significantly down-regulated; also recorded: inhibit the expression”. Besides, in the assay with HIF-1β, the “regulation of HIF-1β” value was “did not regulate”. In addition, the “protein level of Cdk6” value in assay [2] is on record as “decreased”.
As to `COc1cc([C@H]2O[C@H](c3ccc(O[C@H](C)C(=O)c4ccccc4)c(OC)c3)[C@H](C)[C@H]2C)ccc1O[C@H](C)C(=O)c1ccccc1` [MA11], the “expression level of HIF-1α” value in the assay with HIF-1α [1] is given as “significantly down-regulated; also recorded: inhibit the expression”. Further, in the assay on HIF-1β, the “regulation of HIF-1β” value is reported as “did not regulate”. The “protein level of Cdk6” value in assay [2] is “decreased”.
Molecule `C#CCOc1cc(C(=O)[C@@H](C)Oc2ccc([C@H]3O[C@H](c4ccc(O[C@H](C)C(=O)c5ccc(C6(C(F)(F)F)N=N6)cc5)c(OC)c4)[C@H](C)[C@H]3C)cc2OC)ccc1OC` [MA13] had an IC50 in the assay on HIF-1 of 0.73 µM.
In the case of `COc1ccc(C(=O)[C@@H](C)Oc2ccc([C@H]3O[C@H](c4ccc(O[C@H](C)C(=O)c5ccc(C6(C(F)(F)F)N=N6)cc5)c(OC)c4)[C@H](C)[C@H]3C)cc2OC)cc1OCCOCCOCCNC(=O)CCCC[C@@H]1SC[C@@H]2NC(=O)N[C@@H]21` [MA14], in the assay on HIF-1, the IC50 was 2.32 µM.
`COc1ccc([C@@H](O)[C@@H](C)Oc2ccc([C@H]3O[C@H](c4ccc(O[C@H](C)[C@H](O)c5ccc(OC)c(OC)c5)c(OC)c4)[C@H](C)[C@H]3C)cc2OC)cc1OC` [compound 1, manassantin A, reference compound]: the “HIF-1 regulated VEGF secretion” value in the assay with VEGF secretion is on record as “dramatically reduced”. Further, the “hypoxia-induced HIF-1α expression” value with HIF-1α [3] is on record as “significantly inhibited”. For the same molecule, the “expression level of HIF-1α” value in the assay on HIF-1α [1] is on record as “inhibit the expression”. In addition, in the assay with HIF-1β, the “regulation of HIF-1β” value is listed as “did not regulate”. The molecule further came in with an IC50 in the assay with HIF-1 of 0.011 ± 0.003 µM.
